From ChEMBL document CHEMBL1135936, “6-[2-(Phosphonomethoxy)alkoxy]pyrimidines with antiviral activity” (J Med Chem, 2002) come the findings set out here.

Values after ≈ are worked out from the molar mass of the structure shown.

Assay [1] relates to CCRF-CEM. Kind of assay: (§1) In vitro cytotoxicity against CCRF-CEM T lymphoblastoid cells. It counts as functional, Homo sapiens. The method, boiled down: (§2)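 Cells were grown for 72 h at a constant compound concentration of 10 µM, then counted. Growth inhibition is given relative to cell counts in control cultures grown in medium without compound. Lines: mouse L1210 and L929, human HeLaS3 and CCRF-CEM.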

Assay [2] deals with CCRF-CEM. Kind of assay: Inhibition of Human immunodeficiency virus (HIV) -1 III B strain induced cytopathicity in CEM cell line. It counts as functional, cell-based. In outline: (§3)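 CEM cells were infected with 100 CCID50 per mL of HIV-1 (IIIB) or HIV-2 (ROD). Cells were seeded into wells containing dilutions of compound and incubated 4 days at 37 °C. CEM giant cell formation was then examined microscopically.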
Background: Damage to the host cells serves as the signal in cytopathic effect assays.

Assay [3] has as its system CCRF-CEM. The assay is described as follows: Inhibition of Human immunodeficiency virus (HIV)-2 ROD strain induced cytopathicity in CEM cell line. It is filed as functional, cell-based. The method, boiled down: as §3
Assay [4] relates to Moloney murine sarcoma virus. The assay is described as follows: Inhibition of moloney sarcoma virus (MSV) induced cytopathicity in C3H/3T3 embryo fibroblast cells. It counts as functional, organism-based. The method, boiled down: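 C3H/3T3 murine embryo fibroblasts were seeded in 48-well plates and infected 24 h later with 80 focus-forming units of MSV. MSV stock was prepared from tumours in NMRI mice. Virus adsorbed for 10-120 min at 37 °C, then fresh medium with compound dilutions was added. Transformation was examined microscopically after 6 days.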

The subject of assay [5] is E6SM. The assay is described as follows: Inhibition of Herpes simplex virus-1, KOS strain induced cytopathicity in E6SM cell line. It is filed as functional, cell-based. The conditions noted are these: Homo sapiens. The method, boiled down: (§4)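 Inhibition of virus-induced cytopathicity in confluent cell cultures in 96-well plates inoculated with 100 CCID50 of virus; 1 CCID50 is the virus dose infecting 50% of cultures. EC50 is based on reduction of cytopathicity.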

The subject of assay [6] is E6SM. Kind of assay: Inhibition of Herpes simplex virus-2 (G strain) induced cytopathicity in E6SM cell line. It is filed as functional, cell-based. The following applies: Homo sapiens. In outline: as §4
Assay [7] deals with E6SM. Kind of assay: Inhibition of thymidine kinase deficient Herpes simplex virus-1 VMW 1837 strain induced cytopathicity in E6SM cell line. It is filed as functional, cell-based. The following applies: Homo sapiens. The method, boiled down:
as §4

Assay [8] has as its system Human alphaherpesvirus 3. Kind of assay: Inhibition of Thymidine kinase deficient (TK-) Varicella-Zoster virus (VZV) 07/1 strain induced cytopathicity n HEL cell line. The conditions noted are these: Human alphaherpesvirus 3, tk-07, HEL. It is filed as functional, organism-based. In outline:
as §4

Assay [9] deals with HEL. Kind of assay: Inhibition of Thymidine kinase deficient (TK-) Varicella-Zoster virus (VZV) YS/R strain induced cytopathicity in HEL cell line. It is filed as functional, cell-based. The conditions noted are these: Homo sapiens. In outline:
as §4

The test system of assay [10] is HEL. Kind of assay: Inhibition of Varicella-Zoster virus (VZV) OKA strain induced cytopathicity in HEL cell line. It is filed as functional, cell-based. The following applies: Homo sapiens. In outline:
as §4

For assay [11], the system named is HEL. Kind of assay: Inhibition of Varicella-Zoster virus (VZV) YS strain induced cytopathicity in HEL cell line. It counts as functional, cell-based. The conditions noted are these: Homo sapiens. In outline: as §4
Assay [12] has as its system HeLa. Kind of assay: (§5) In vitro cytotoxicity against human cervix carcinoma HeLa S3 cells. It counts as functional. Further details: concentration or dose not given beside the values. The method, boiled down: as §2
Assay [13] deals with L929. The assay is described as follows: (§6) In vitro cytotoxicity against murine L929 cells. It counts as functional, Mus musculus. In outline: as §2
Assay [14] concerns L1210. Kind of assay: (§7) In vitro cytotoxicity against L1210 mouse leukemia cells. It is filed as functional. The method, boiled down:
as §2

The subject of assay [15] is HeLa. Described as §5. It is filed as functional. In outline:
as §2

Assay [16] concerns CCRF-CEM. Kind of assay: In vitro cytotoxicity against CCRF-CEM lymphoblastoid cells. It counts as functional, Homo sapiens. In outline: as §2
Assay [17] concerns L929. The assay is described as §6. It counts as functional, Mus musculus. More on the design: concentration or dose not given beside the values. In outline:
as §2

Assay [18] deals with L1210. The assay is described as §7. It is filed as functional. More on the design: concentration or dose not given beside the values. In outline: as §2
In assay [19] the test system is CCRF-CEM. The assay is described as §1. More on the design: concentration or dose not given beside the values. It counts as functional, Homo sapiens. The method, boiled down: as §2
For assay [20], the system named is unidentified adenovirus. The assay is described as follows: In vitro antiadenovirus activity. It counts as functional, organism-based. In outline:
(§8)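 HEL fibroblasts, confluent, infected on day 0 with 100 CCID50 of human adenovirus type 2 or type 3. After 2 h adsorption at 37 °C, virus was removed and replaced by serial compound dilutions. Cytopathic effect was scored microscopically on day 7-10 p.i. to derive EC50 and minimum cytotoxic concentration.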

For assay [21], the system named is HEL. Kind of assay: Inhibitory activity against HEL cell proliferation. It is filed as functional, cell-based. The conditions noted are these: Homo sapiens.
Assay [22] relates to unidentified adenovirus. The assay is described as follows: Effective concentration for the inhibition of adenovirus. It counts as functional, organism-based. The method, boiled down: as §8
The subject of assay [23] is CCRF-CEM. Kind of assay: Inhibitory activity against CCRF-CEM cells. It is filed as functional, cell-based. The following applies: Homo sapiens. In outline: (§9)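 CCRF-CEM, L1210 and L929 cells were grown with compound for 72 h and then counted. Cell growth inhibition is expressed relative to untreated control cultures, and IC50 is given in µM.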
The test system of assay [24] is L1210. Kind of assay: Inhibitory activity against L1210 cells. It counts as functional, cell-based. The following applies: Mus musculus. The method, boiled down: as §9
The subject of assay [25] is L929. Kind of assay: Inhibitory activity against L929 cells. It counts as functional, cell-based. The following applies: Mus musculus. The method, boiled down:
as §9

With `Nc1nc(OCCOCP(=O)(O)O)cc(=O)n1CCOCP(=O)(O)O`, the Control was 101% in assay [1], 72% in [12], 77% in [13] and 80% in [14]. The EC50 in assay [2] was over 100 µg/mL; in [3] it was over 100 µg/mL; in assay [4], 107 µg/mL (≈ 265 µM); in assay [5] it was over 400 µg/mL; in assay [6], over 400 µg/mL; in assay [7] it was over 400 µg/mL. For the same molecule, the EC50 in [8], in assay [9], in assay [10] and in assay [11] was over 50 µg/mL throughout.

In the case of `Nc1nc(NC2CC2)cc(OCCOCP(=O)(O)O)n1`, the Control in assay [1] is listed as 87%; in [15], 88%; in assay [13], 93%; in assay [14] it was 71%. For the same molecule, the EC50 was over 100 µg/mL in assay [2]; over 100 µg/mL in assay [3]; over 40 µg/mL in assay [4]; 240 µg/mL (≈ 789 µM) in [5]; over 80 µg/mL in [6]; 240 µg/mL (≈ 789 µM) in [7]. For the same molecule, the EC50 in assay [8] was over 50 µg/mL; in assay [9], over 50 µg/mL; in assay [10], over 20 µg/mL; in assay [11], over 50 µg/mL.

As to `Nc1cc(OCCOCP(=O)(O)O)ncn1`, the Control in assay [16] was 95%; in assay [12], 86%; in assay [17], 84%; in assay [18], 81%. Moreover, the EC50 in assay [2] is over 100 µg/mL; in assay [3], over 100 µg/mL; in [4], 13 µg/mL (≈ 52.2 µM); in [5] it was over 16 µg/mL; in assay [6], over 16 µg/mL; in assay [7] it was over 16 µg/mL. Besides, the EC50 in assay [8], in assay [9], in assay [10] and in assay [11] was over 50 µg/mL in each case.

For `Nc1cc(SCCOCP(=O)(O)O)nc(N)n1`, the Control in assay [19] worked out at 89%; in assay [12] it was 98%; in assay [17] it was 88%; in assay [18] it was 83%. Besides, the EC50 was 5.5 µg/mL (≈ 19.6 µM) in assay [2]; 3 µg/mL (≈ 10.7 µM) in [3]; 1.7 µg/mL (≈ 6.07 µM) in assay [4]; 29 µg/mL (≈ 103 µM) in assay [5]; at least 80 µg/mL in [6]; 48 µg/mL (≈ 171 µM) in [7]. Besides, the EC50 was 20 µg/mL (≈ 71.4 µM) in assay [8]; 15 µg/mL (≈ 53.5 µM) in assay [9]; 7.5 µg/mL (≈ 26.8 µM) in assay [10]; 7 µg/mL (≈ 25 µM) in assay [11]; 78 µg/mL (≈ 278 µM) in assay [20]; 50 µg/mL (≈ 178 µM) in assay [21].

In assay [22], `Nc1nc(N)c2ncn(CCOCP(=O)(O)O)c2n1` [PMEDAP] registered an EC50 of 47 µg/mL (≈ 163 µM).

On to `Nc1cc(OCCOCP(=O)(O)O)nc(N)n1`, for which the Control in [19] was 63%; in assay [12], 89%; in assay [17], 61%; in assay [18] it was 62%. Besides, the EC50 in assay [2] is 0.8 µg/mL (≈ 3.03 µM); in [3], 0.43 µg/mL (≈ 1.63 µM); in assay [4], 0.04 µg/mL (≈ 0.151 µM); in [5] it was 6.5 µg/mL (≈ 24.6 µM); in [6], 24 µg/mL (≈ 90.8 µM); in assay [7], 9.6 µg/mL (≈ 36.3 µM). Besides, the EC50 in [8] was found to be 2.5 µg/mL (≈ 9.46 µM); in assay [9], 1.6 µg/mL (≈ 6.06 µM); in assay [10], 1.2 µg/mL (≈ 4.54 µM); in assay [11], 1.1 µg/mL (≈ 4.16 µM). In addition, the IC50 came out at 12.4 µM in [23], 25 µM in [24], 25 µM in assay [25] and 50 µg/mL (≈ 189 µM) in assay [21].

In the case of `Nc1cc(=O)n(CCOCP(=O)(O)O)c(N)n1`, the Control in assay [19] is recorded as 95%; in assay [12], 93%; in [17] it was 96%; in assay [18], 76%. Moreover, the half-maximal effective concentration (EC50) in assay [2] was 80 µg/mL (≈ 303 µM); in assay [3] it was 25 µg/mL (≈ 94.6 µM); in [4] it was 2.92 µg/mL (≈ 11.1 µM); in assay [5], 240 µg/mL (≈ 908 µM); in [6] it was over 400 µg/mL; in assay [7], over 400 µg/mL. In addition, the EC50 was over 50 µg/mL in assay [8], over 50 µg/mL in assay [9], 32 µg/mL (≈ 121 µM) in assay [10] and over 50 µg/mL in assay [11].

In the case of `Nc1ncnc2c1ncn2C[C@@H](CO)OCP(=O)(O)O`, in [22], it took 0.24 µg/mL (≈ 0.792 µM) to reach a half-maximal effect (EC50).

For orientation: EC50 means the concentration needed to bring the measured effect to its halfway point. The IC50 is the point on the concentration scale where inhibition reaches its midpoint.
